Measurements: ChEMBL document CHEMBL1139826, “Synthesis, biological activity, and SAR of antimycobacterial 2- and 8-substituted 6-(2-furyl)-9-(p-methoxybenzyl)purines” (Bioorg Med Chem, 2007)
Converted amounts (≈) assume the structure as drawn.

Experiments:
[1] = Selectivity index, ratio of IC50 for Vero cells to MIC of Mycobacterium tuberculosis H37Rv; assay type: functional
[2] = test system: Mycobacterium tuberculosis; test: Antimicrobial activity against Mycobacterial tuberculosis ATCC 27294 at […]; assay type: functional
Escherichia coli = test: Antimicrobial activity against Escherichia coli ATCC 25922; assay type: functional
Staphylococcus aureus = test: Antimicrobial activity against Staphylococcus aureus ATCC 25923; assay type: functional
Vero = test: Cytotoxicity against Vero cells; assay type: cell-based; conditions: Chlorocebus sabaeus
In short: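 IC50 was measured in VERO mammalian cells, and only for compounds that met the M. tuberculosis MIC cutoff for follow-up. A selectivity index was then calculated as the VERO IC50 divided by the Mtb MIC.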

Row | Compound | Ratio [1] | inhibition at […] [2] | also measured
1 | COc1ccc(Cn2cnc3c(-c4ccco4)ncnc32)cc1 | >40 µg/mL | – | –
2 | COc1ccc(Cn2cnc3c(-c4ccco4)nc(N(C)C)nc32)cc1 | – | 34% | –
3 | COc1ccc(Cn2cnc3c(-c4ccco4)nc(Oc4ccccc4)nc32)cc1 | – | 72% | –
4 | COc1ccc(Cn2cnc3c(-c4ccco4)nc(Cl)nc32)cc1 | >26 µg/mL | – | MIC (Escherichia coli): > 32 mg/L; MIC (Staphylococcus aureus): > 32 mg/L
5 | COc1ccc(Cn2cnc3c(-c4ccco4)nc(SC)nc32)cc1 | 3.9 µg/mL | – | IC50 (Vero): 3.05 mg/L (≈ 8.65 µM)
